According to ChEMBL document CHEMBL4011628, “Pharmacophore Identification and Scaffold Exploration to Discover Novel, Potent, and Chemically Stable Inhibitors of Acid Ceramidase in Melanoma Cells” (J Med Chem, 2017):
Calls of active or inactive are those of the source. No cut-off for these calls is given here.

Columns and labels:
[1] = molecular target: Acid ceramidase (Homo sapiens, UniProt Q13510); assay: Inhibition of human C-terminal His-tagged acid ceramidase variant 1 expressed in HEK293 cells using fluorogenic substrate Rbm-14-12 preincubated for 30 mins followed by substrate addition measured after 1 hr by fluorogenic assay; type: cell-based
[2] = Half life in PBS buffer at pH 7.4 at 10 uM by UPLC/MS analysis; type: physicochemical
Outline: (§1)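 Compound taken from 10 mM DMSO stock to 10 μM in PBS pH 7.4 (prewarmed) or acetate pH 4.5, held at 37 °C with shaking. Samples taken over time and diluted in ACN. Analysed by UPLC BEH C18 (30–100% ACN over 4 min) with qTOF HRMS in positive ion mode. Half-life from one-phase decay fit of peak area versus time.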

[3] = Half life in acetate buffer at pH 4.5 at 10 uM by UPLC/MS analysis; type: physicochemical; outline: as §1
[4] = Half life in mouse plasma at 2 uM up to 120 mins by UPLC/MS analysis; type: ADME, cell-free
Outline: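 Mouse plasma with 5% DMSO, prewarmed 15 min at 37 °C; compound final 2.0 μM. Aliquots at 0, 5, 15, 30, 60 and 120 min quenched in cold ACN containing 200 nM warfarin internal standard. Spun 3500g, 15 min, 4 °C; supernatant run on UPLC/MS TQD. Half-life from one-phase decay fit of peak area versus time.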

[5] = molecular target: T1, Acid ceramidase (Homo sapiens, UniProt Q13510); assay: Inhibition of acid ceramidase in human A375 cells using fluorogenic substrate Rbm-14-12 preincubated for 2 hrs followed by substrate addition measured after 3 hrs by fluorogenic assay; type: cell-based
T1 sequence (Q13510 whole entry): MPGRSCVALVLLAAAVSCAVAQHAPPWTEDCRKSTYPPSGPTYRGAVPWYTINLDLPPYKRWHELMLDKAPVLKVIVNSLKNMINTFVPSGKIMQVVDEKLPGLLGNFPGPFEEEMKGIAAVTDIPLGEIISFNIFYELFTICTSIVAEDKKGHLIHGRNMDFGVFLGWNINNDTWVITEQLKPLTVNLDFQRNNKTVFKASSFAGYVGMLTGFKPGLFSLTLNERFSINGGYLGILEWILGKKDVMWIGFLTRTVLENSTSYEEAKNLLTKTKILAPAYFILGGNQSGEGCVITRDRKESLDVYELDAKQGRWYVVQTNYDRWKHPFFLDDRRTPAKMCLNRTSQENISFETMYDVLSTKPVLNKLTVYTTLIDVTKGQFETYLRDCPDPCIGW
Outline: (§2)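 A375 (5 × 10^4) or G-361 (2.5 × 10^4) cells grown in DMEM with 10% FBS and 2 mM glutamine. Compounds or DMSO added 24 h after seeding, 2 h at 37 °C. Rbm-14-12 then added to 20 μM final for 3 h. Stopped with methanol/NaIO4; fluorescence read at ex 355/em 460. Run in triplicate; IC50 from four-parameter fit, mean ± SD of two independent experiments.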

[6] = molecular target: T1, Acid ceramidase; assay: Inhibition of acid ceramidase in human G361 cells using fluorogenic substrate Rbm-14-12 preincubated for 2 hrs followed by substrate addition measured after 3 hrs by fluorogenic assay; type: cell-based; outline: as §2
[7] = system: A-375; assay: Cytotoxicity against human A375 cells assessed as […] in cell viability after 72 hrs by MTT assay; type: cell-based; settings: a-375, 72 h
[8] = system: G-361; assay: Cytotoxicity against human G361 cells assessed as […] in cell viability after 72 hrs by MTT assay; type: cell-based; settings: g-361, 72 h
[9] = molecular target: T2, Acid ceramidase (Homo sapiens) (UniProt Q13510); assay: Covalent binding affinity to recombinant human acid ceramidase assessed as N-terminal CTSIVAEDK peptide adduct formation at 10:1 molar ratio of compound to protein after 1 hr by trypsin digestion-based UPLC-MS analysis
T2 sequence (whole entry): T1 sequence (Q13510 whole entry)
Outline: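 Purified recombinant human AC (10 μg) preincubated 1 h at 37 °C in 20 mM acetate pH 4.5 with 3 mM DTT. Compound then added at 10:1 molar ratio to protein, 1 h at 37 °C; DMSO control. Stopped with cold acetone, pellet dried, redissolved in 50 mM (NH4)2CO3 pH 8. Trypsin 1:50 w/w overnight at 37 °C; peptides read by LC-MS.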

Row | Structure (SMILES) | IC50 [1] [nM] | half-life at 10 µM [2] [min] | half-life at 10 µM [3] [min] | half-life at 2 µM [4] [min] | IC50 [5] [nM] | IC50 [6] [nM] | Activity [9] | Activity [7] | Activity [8]
1 | CCCCCCNC(=O)n1c(N)nc2ccccc21 | 2.4 |  |  |  |  |  |  |  | 
2 | Cc1ccccc1CNC(=O)n1cnc2ccccc21 | 55.9 | 58 | 82 | 44 |  |  |  |  | 
3 | Cc1ccc(CNC(=O)n2cnc3ccccc32)cc1 | 14.8 | > 120 | > 120 | 94 | 505 | 928 |  | Non-Toxic | Non-Toxic
4 | CCCCCCNC(=O)n1cc(F)c(=O)[nH]c1=O [CARMOFUR] | 20.7 |  |  |  | 191 | 758 |  |  | 
5 | Cc1cccc(CNC(=O)n2cnc3ccccc32)c1 | 8.3 | 56 | > 120 | 71 |  |  |  |  | 
6 | CCCCCCNC(=O)Nc1nc2ccccc2s1 | > 10000 |  |  |  |  |  |  |  | 
7 | Cc1cccc(CNC(=O)n2c(N)nc3ccccc32)c1 | 8.5 | 11 | 27 | < 5 |  |  |  |  | 
8 | O=C(NCCCCc1ccccc1)n1c(=O)n(C(=O)NCCCCc2ccccc2)c2ccccc21 | 21 | > 120 | > 120 | > 120 |  |  |  |  | 
9 | Cc1ccccc1CNC(=O)n1c(N)nc2ccccc21 | 68.4 | 10 | 27 | < 5 |  |  |  |  | 
10 | CCCCCCNC(=O)N1C(=O)c2ccccc2C1=O | 7 | 9 | > 120 | 29 |  |  |  |  | 
11 | Cc1ccc(CNC(=O)n2c(N)nc3ccccc32)cc1 | 7 | 23 | 34 | < 5 |  |  |  |  | 
12 | CCCCCCNC(=O)Nc1nc2ccccc2[nH]1 | > 10000 |  |  |  |  |  |  |  | 
13 | CCCCCCNC(=O)Nc1nc2ccccc2o1 | > 10000 |  |  |  |  |  |  |  | 

Further lines, with some results ahead:

Row | IC50 [1] [nM] | half-life at 10 µM [2] [min] | half-life at 10 µM [3] [min] | half-life at 2 µM [4] [min] | IC50 [5] [nM] | IC50 [6] [nM] | Activity [9] | Structure (SMILES) | Activity [7] | Activity [8]
14 | > 10000 |  |  |  |  |  |  | O=C(NCCCCc1ccccc1)Nc1nc2ccccc2s1 |  | 
15 | 0.9 | 14 | 43 | 9 |  |  |  | Nc1nc2ccccc2n1C(=O)NCCCCc1ccccc1 |  | 
16 | > 10000 | > 120 | > 120 | > 120 |  |  |  | O=C(NCCCCc1ccccc1)n1c(=O)[nH]c2ccccc21 |  | 
17 | 4.1 | 17 | > 120 | 13 |  |  |  | CCCCCCNC(=O)n1nnc2ccccc21 |  | 
18 | 2.2 | 2 | > 120 | < 5 |  |  |  | CCCCCCNC(=O)n1nnc2ncccc21 |  | 
19 | > 10000 |  |  |  |  |  |  | O=C(NCCCCc1ccccc1)Nc1nc2ccccc2o1 |  | 
20 | 6.6 | 59 | > 120 | > 120 |  |  |  | CCCCCCNC(=O)n1cnc2ccccc21 |  | 
21 | 1 | 7 | 8 | 11 |  |  |  | Cc1nc2ccccc2n1C(=O)NCCCCc1ccccc1 |  | 
22 | 2.5 | 50 | > 120 | > 120 | 75.6 | 230 | Active | O=C(NCCCCc1ccccc1)n1cnc2ccccc21 | Non-Toxic | Non-Toxic
23 | > 10000 |  |  |  |  |  |  | O=C(NCCCCc1ccccc1)Nc1nc2ccccc2[nH]1 |  | 
24 | 9.9 | 81 | > 120 | > 120 |  |  |  | CCCCCCNC(=O)n1ncc2ccccc21 |  | 
25 | 22.5 | > 120 | 94 | 108 | 1060 | 2800 |  | O=C(NCc1ccccc1)n1cnc2ccccc21 | Non-Toxic | Non-Toxic
26 | 13.9 | > 120 | > 120 | > 120 | 967 | 2780 | Active | COc1nc2ccccc2n1C(=O)NCCCCc1ccccc1 | Non-Toxic | Non-Toxic
27 | 2.4 | 6 | > 120 | 23 |  |  |  | O=C(NCCCCc1ccccc1)N1C(=O)c2ccccc2C1=O |  | 
28 | 1.3 | 2 | > 120 | < 5 |  |  |  | O=C(NCCCCc1ccccc1)n1nnc2ncccc21 |  | 
29 | 2.1 |  | > 120 |  |  |  |  | O=C(NCCCCc1ccccc1)n1nnc2ccccc21 |  | 
30 | 4.7 | 134 | > 120 | > 120 |  |  |  | O=C(NCCCCc1ccccc1)n1ncc2ccccc21 |  | 
31 | 29.3 | 13 | 42 | 13 |  |  |  | Nc1nc2ccccc2n1C(=O)NCc1ccccc1 |  | 
